# Compound activity: PubChem BioAssay, several laboratories
# HNF4A DNA FP = change in binding of human HNF4 alpha to DNA. hit rate 0.3% among 360,000. P41235. activity change, % at 10 µM. HNF4a-FITC DNA binding, fluorescence polarization, 1 h. AID 1224865; in the data active = activity change above about 30%, passing the limit was not always enough
# Rpn11 inh = blocks the human proteasome subunit Rpn11 | hit rate 0.59% among 360,000 | O00487 | inhibition, % at 20 µM | human 26S proteasome, Ub4-pepOG fluorescence polarization; 20S core pre-blocked with epoxomicin;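 active = inhibition at 20 µM, scaled to each plate's controls, above about 33%, limit read from the data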
# Target sequence (O00487 whole entry, looked up): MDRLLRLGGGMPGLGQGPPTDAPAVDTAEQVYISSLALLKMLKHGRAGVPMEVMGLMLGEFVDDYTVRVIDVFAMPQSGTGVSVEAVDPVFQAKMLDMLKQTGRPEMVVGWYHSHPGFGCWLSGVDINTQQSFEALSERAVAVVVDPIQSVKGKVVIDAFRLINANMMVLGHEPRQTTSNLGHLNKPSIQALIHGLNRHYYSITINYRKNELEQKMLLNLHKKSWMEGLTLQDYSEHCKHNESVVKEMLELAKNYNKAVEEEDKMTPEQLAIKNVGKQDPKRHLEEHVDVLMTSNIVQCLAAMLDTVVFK
# Neddylation inh = inhibitors of human cullin neddylation. P61081+Q13564. TR-FRET cullin neddylation, biochemical. inhibition, % at 25 µM. hit rate 0.58% among 360,000. AID 651699; in the data active = inhibition above about 36%
# CSN deneddyl inh = inhibitors of human CSN-mediated cullin deneddylation; Purified CSN, SCF-Nedd8-OG deneddylation, fluorescence polarization; inhibition, % at 12.5 µM; hit rate 0.38% among 360,000; AID 651999;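 active = pattern-corrected inhibition above about 35%, with an unprinted fluorescence ratio check between 0.5 and 1.5, limit read from the data, passing the limit was not always enough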;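 note: 0% = enzyme with substrate and 100% = substrate without enzyme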
# Target sequence (Q92905 whole entry, looked up, one chain of several): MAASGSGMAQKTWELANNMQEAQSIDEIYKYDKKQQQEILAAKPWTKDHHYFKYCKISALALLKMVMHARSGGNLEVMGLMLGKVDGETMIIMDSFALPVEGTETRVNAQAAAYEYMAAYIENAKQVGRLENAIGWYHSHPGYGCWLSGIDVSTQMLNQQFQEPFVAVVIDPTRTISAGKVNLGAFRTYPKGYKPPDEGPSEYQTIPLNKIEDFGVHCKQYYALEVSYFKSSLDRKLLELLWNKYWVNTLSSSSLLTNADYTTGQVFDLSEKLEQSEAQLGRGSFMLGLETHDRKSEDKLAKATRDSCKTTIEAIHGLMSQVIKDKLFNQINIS
#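 Assay system: purified human Csn5 enzyme expressed in HEK293T cells; measure: % inhibition; also added: SCFSkp2-Nedd8OG substrate at 10 nM final; technique: fluorescence polarization; times: reaction 90 min, room temperature; medium: Tris buffer pH 7.5, NaCl, DTT, Tween-20, trehalose, ovalbumin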
# TbMetRS inhib = blocks T. brucei methionyl-tRNA synthetase activity. purified T. brucei MetRS, ATP depletion, Kinase-Glo luminescence. inhibition, % at 11.9 µM. hit rate 0.4% among 360,000. AID 624268;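 active = inhibition above a per-plate cutoff of the control wells' mean inhibition plus 3 SD, cut at about 5.5% in these data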;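 note: 0% = DMSO wells median and 100% = median of wells with control inhibitor compound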
#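 Dosing: 11.9 µM compound single dose, 0.9% DMSO; Assay system: purified T. brucei MetRS enzyme; Measured by: Kinase-Glo luciferase luminescence reporting remaining unconsumed ATP; Schedule: 15 min plus 2 h at 25 °C.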
# PREPL inhibitor = human PREPL enzyme inhibition; Q4J6C6; recombinant PREPL, fluorescence polarization activity-based probe; inhibition, % at 5.96 µM; hit rate 0.68% among 320,000; AID 2751;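 note: 0% = enzyme with DMSO and 100% = wells lacking enzyme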
# PREPL confirm = confirmation of human PREPL enzyme inhibitors; shares compounds with PREPL inhibitor; recombinant PREPL, fluorescence polarization activity probe; hit rate 67% among 2,000; inhibition, % at 5.96 µM;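 note: 0% = protein with DMSO and 100% = wells lacking protein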
# * marks the source's active call; other numbers are inactive results; · = not tested or not shown; ! = not active in a repeat. A selection: hits, their analogues and other compounds. The true share with any hit is near 2.4%. Cut-off read from the data, not from the text of the source, unless noted: active = inhibition above about 43%; inactive = the rest.
SMILES,HNF4A DNA FP,Rpn11 inh,Neddylation inh,CSN deneddyl inh,TbMetRS inhib,PREPL inhibitor,PREPL confirm
CC(=O)c1c(C)[nH]c(C(=O)OCC(=O)NCc2ccccc2)c1C,-0.1,1.7,-2.7,0.2,-0.3,·,·
CCCCCCCC[n+]1cccc(C(=O)N(CC)CC)c1,-0.6,-4.6,-3.6,-1.5,0.0,0.9,·
Cc1cc2nc(-c3ccc(SCC(=O)Nc4ccc(S(=O)(=O)N5CCCC5)cc4)nc3)[nH]c2cc1C,33.3,·,-63.3,14.0,-0.2,-18.8,·
O=[N+]([O-])c1ccc(CN2CCN(c3ccc([N+](=O)[O-])cc3)CC2)cc1,0.6,-11.5,-40.9,1.3,0.4,44.6*,50.7*
O=C(Nc1ccc(Cl)c(Cl)c1)C1C2C=CC3(O2)C1C(=O)N(CCN1CCCCC1)C3C(=O)NC1CCCCC1 (centres undefined),0.6,2.3,-0.3,1.5,-0.5,50.2*,52.4*
C[C@@H]1COc2cc(N3CCC[C@H]3CO)ccc2S(=O)(=O)N1,3.0,·,14.2,0.6,-0.7,·,·
CCc1cc(=O)[nH]c(-n2[nH]c(-c3ccccc3)cc2=O)n1,1.6,5.3,3.5,-3.4,-0.1,56.9*,2.3
O=C(CN(CC1CCCO1)C(=O)CNS(=O)(=O)c1ccc(Cl)cc1)NC1CCCC1 (centres undefined),-0.5,-15.0,-0.8,1.8,-0.1,12.6,·
O=C(/C=C/c1cccc2ccccc12)c1ccncc1,5.1,2.9,6.3,-15.8,-0.3,3.3,·
COc1ccc(CCNC(=O)CSc2nc3ccsc3c(=O)n2Cc2ccccn2)cc1OC,-2.4,-2.9,-0.3,-2.7,0.2,·,·
COc1cccc(C2=CC(c3ccccc3)n3ncnc3N2)c1 (centres undefined),·,·,·,·,·,-4.8,·
O=[N+]([O-])c1ccc(N2CCN(Cc3cccc([N+](=O)[O-])c3)CC2)cc1,2.8,-0.7,-43.0,1.5,0.9,44.9*,44.2*
CC1(C)OC(=O)C2=C(C[C@@H](CCc3ccccc3)O[C@H]2CCc2cccc(Cl)c2)O1,-0.2,·,0.2,-1.9,-0.5,·,·
CCc1c(-c2ccccc2OC)ncn1Cc1cccc(-c2ccccc2)c1,-1.4,·,3.8,2.3,0.1,·,·
Cc1ccc(-c2nc3ccc(C)cn3c2CC2CCCCC2)cc1,14.5,·,12.7,9.5,-1.9,·,·
C=C(C)C1CC=C(C)/C(=N/NC(=O)CNc2ccc(OCC)cc2)C1 (centres undefined),0.8,9.1,-9.3,1.1,-0.7,46.2*,9.6
Cc1ccc(C(=O)Cn2nc(C)c([N+](=O)[O-])c2C)c(C)c1,-0.2,-3.8,1.0,-1.0,-1.2,2.8,·
O=c1cc(-c2ccc(O)c(O)c2)oc2c1ccc1ccccc12,-7.1,-5.2,16.7,9.4,-0.3,51.7*,33.0
COc1ccc(-c2ccc(C#N)c(SCC(=O)OCc3ccccc3)n2)cc1OC,3.4,-0.6,13.8,0.3,-0.1,57.5*,15.6
CNc1oc(-c2ccccc2Cl)nc1P(=O)(c1ccccc1)c1ccccc1,0.7,7.9,23.3,0.5,-0.2,43.9*,55.3*
O=C(O)c1ccc(/C=C2/SC(=S)N(Cc3ccccc3)C2=O)cc1,-3.5,0.4,4.9,5.3,-0.8,·,·
CC1CCCCN1Cc1c(O)ccc2c(=O)c(-c3nc4ccccc4s3)c(N)oc12 (centres undefined),3.9,5.6,·,5.1,-1.2,51.4*,50.7*
COc1ccc(OC)c(-c2cc(C(=O)N/N=C/c3cc(OC)c(OC)cc3OC)c3ccccc3n2)c1,0.8,-1.0,·,2.9,0.6,14.4,·
CC(C)OC(=O)c1cc2ccccc2[nH]1,0.3,-2.2,37.7,-2.5,0.1,-3.1,·
CCn1c(O)c(/C=N/N=C/c2ccccc2)c2ccc(C3=NNC(=O)CC3)cc21,-10.2,·,26.5,-77.0,-0.5,71.6*,65.2*
SMILES,HNF4A DNA FP,Rpn11 inh,Neddylation inh,CSN deneddyl inh,TbMetRS inhib,PREPL inhibitor,PREPL confirm
CC1CCC(C(C)C)C(OC(=O)C[n+]2cc(-c3ccc(Cl)cc3)n3c2CCCCC3)C1 (centres undefined),3.5,-5.0,-1.5,-5.7,0.0,46.9*,44.0*
COc1ccccc1CNC(=O)OCc1nccnc1C(=O)Nc1ccc(Br)cn1,2.5,-7.2,-5.4,1.4,0.1,4.4,·
O=C(NCC(c1ccco1)N1CCOCC1)c1ccc(F)c(F)c1 (centres undefined),0.3,-4.7,0.3,-3.1,-0.2,-3.4,·
Cc1c(N2C(=O)/C(=C/c3ccccc3)SC2=S)c(=O)n(-c2ccccc2)n1C,2.6,1.2,-17.6,-4.4,-0.9,13.0,·
COc1ccc(Nc2nnc(SC(C(=O)Nc3ccc(OC)c(Cl)c3)c3ccccc3)s2)cc1 (centres undefined),5.0,7.2,-1.8,-0.3,0.5,46.6*,42.4
Nc1cc(C(=O)O)c(N)c2c1C(=O)c1ccccc1C2=O,-61.5,-90.1,-81.4,-24.4,-1.2,84.3*,71.6*
CC(C)=CCC[C@H](C)C[C@@H]1CC2=C(C(=O)OC(C)(C)O2)[C@H](c2ccc(Cl)cc2)O1,4.7,-0.3,-4.6,4.4,-0.4,·,·
CCNC(=S)N(CCCN(C)C)Cc1cc2cc3c(cc2[nH]c1=O)OCCO3,-5.2,0.4,29.6,-5.5,-0.6,-7.9,·
COc1ccc(C(C#N)CC(=O)c2ccc(OCc3ccccc3)c(OC)c2)cc1OC (centres undefined),4.5,12.4,-168.0,-1.9,0.3,·,·
Cc1ccsc1/C=N/N=C1\C(=O)Nc2ccccc21,6.1,-2.9,-10.6,-2.8,-0.8,52.9*,51.6*
COc1cc(CNc2ccc(N3CCN(C(C)=O)CC3)cc2)ccc1OCc1ccc(F)cc1,2.5,-1.6,7.4,-2.0,-2.7,45.1*,39.6
CCCCCCCCCCCCCCCC[n+]1cccc(C(=O)N(CC)CC)c1,3.5,65.9*!,-7.3,4.0,-0.5,50.2*,51.1*
